Results pooled from the literature.
Compare with care: the assays were run in different laboratories.
AKR1B1: Aldo-keto reductase family 1 member B1 (AKR1B1, Homo sapiens, UniProt P15121)
LATS2: Serine/threonine-protein kinase LATS2 (LATS2, Homo sapiens, UniProt Q9NRM7)
CD36: Platelet glycoprotein 4 (CD36, Homo sapiens, UniProt P16671)
TRPM8: Transient receptor potential cation channel subfamily M member 8 (TRPM8, Homo sapiens, UniProt Q7Z2W7)

SMILES | target | observed | mode | technique | endpoint | result
COc1cc(/C=N/NC(=S)N/N=C\c2ccc(CCl)cc2)ccc1Oc1ccnc2cc(Cl)ccc12 | AKR1B1 | enzyme activity | inhibitor | absorbance | IC50 | 20.4 µM
Cc1cc(-c2ccnc3[nH]cc(F)c23)cc(F)c1[C@@]1(O)[C@H](C)CN(C(=O)CN)C[C@@H]1C | LATS2 | binding | – | TR-FRET | Kd | 0.00049 µM
COc1cc(/C=N/NC(=S)N/N=C\c2ccc([N+](=O)[O-])cc2)ccc1Oc1ccnc2cc(Cl)ccc12 | AKR1B1 | enzyme activity | inhibitor | absorbance | IC50 | 16.6 µM
NCCS(=O)(=O)O | Sodium- and chloride-dependent taurine transporter (SLC6A6, Homo sapiens, UniProt P31641) | binding | – | MST | Kd | 0.71 µM
CCOc1cccc(C2CC(=O)Nc3c2c(C)nn3-c2ccc3nncn3n2)c1 (stereo not drawn) | DNA damage-binding protein 1 (DDB1, Homo sapiens, UniProt Q16531) | binding | – | SPR | Kd | 10 µM
CCCCCCCCCCCCCCCC(=O)O | CD36 | binding | – | SPR | Kd | 247 µM
CCCCC(=O)Nc1ccc(-c2ccc3ncn(CCC)c(=O)c3c2)cn1 | Phosphatidylinositol 5-phosphate 4-kinase type-2 gamma (PIP4K2C, Homo sapiens, UniProt Q8TBX8) | binding | – | competition with immobilised ligand | Kd | 0.00655 µM
Cc1ncsc1-c1ccc(CNC(=O)[C@@H]2C[C@@H](O)CN2C(=O)[C@@H](NC(=O)COCCOCCOCCNC(=O)C[C@@H]2N=C(c3ccc(Cl)cc3)c3c(sc(C)c3C)-n3c(C)nnc32)C(C)(C)C)cc1 | CD36 | binding | – | SPR | Kd | 9.6 µM
COc1ccc(NC(=O)[C@@H]2C[C@H](C)CC[C@H]2C(C)C)cc1 | TRPM8 | ion current | agonist | patch clamp | EC50 | 4 µM
O=C(c1ccccc1)c1ccc(OCCCn2cnc3ccccc3c2=O)cc1 | CD36 | binding | – | MST | Kd | 10 µM
OC1(c2ccc(-c3ccnc4[nH]cc(F)c34)cc2)CCNCC1 | LATS2 | enzyme activity | inhibitor | radiometric | IC50 | 0.0057 µM
COc1cc(/C=N/NC(=S)NN=Cc2sccc2C)ccc1Oc1ccnc2cc(Cl)ccc12 | AKR1B1 | enzyme activity | inhibitor | absorbance | IC50 | 15.9 µM
Fc1c[nH]c2nccc(-c3ccc(C4CCNCC4)cc3)c12 | LATS2 | enzyme activity | inhibitor | radiometric | IC50 | 0.011 µM
COc1cc(/C=N/NC(=S)N/N=C/c2ccc(Br)s2)ccc1Oc1ccnc2cc(Cl)ccc12 | AKR1B1 | enzyme activity | inhibitor | absorbance | IC50 | 17.7 µM
CNC(=O)C(C)(C(C)C)C(C)C | TRPM8 | calcium signal | agonist | – | EC50 | 56.5 µM
O=C1NC(c2cccc([N+](=O)[O-])c2)=CCN1c1ccccc1O | TRPM8 | ion current | agonist | patch clamp | EC50 | 0.412 µM
CCCCC1OC(=O)c2ccccc21 (stereo not drawn) | Vimentin (VIM, Homo sapiens, UniProt P08670) | binding | – | SPR | Kd | 3.42 µM
Cc1cc(-c2ccnc3[nH]cc(F)c23)cc(F)c1[C@@]1(O)[C@H](C)CN(C2CCS(=O)(=O)CC2)C[C@@H]1C | LATS2 | enzyme activity | inhibitor | radiometric | IC50 | 0.0055 µM
